Results reported in ChEMBL document CHEMBL4680248 (Eur J Med Chem, 2020).
Activity calls are given as the source filed them. No cut-off for these calls is given here.

What was measured:
[1] = target: T1, GABA-A receptor; alpha-1/beta-3/gamma-2 (Homo sapiens, UniProt P14867+P18507+P28472); assay: Positive allosteric modulation of GABAA alpha1beta3gamma2L in HEK cell plasma membrane assessed as increase in [3H]muscimol binding measured after 10 mins by liquid scintillation counting method; format: cell membranes
T1 sequence (P14867 whole entry): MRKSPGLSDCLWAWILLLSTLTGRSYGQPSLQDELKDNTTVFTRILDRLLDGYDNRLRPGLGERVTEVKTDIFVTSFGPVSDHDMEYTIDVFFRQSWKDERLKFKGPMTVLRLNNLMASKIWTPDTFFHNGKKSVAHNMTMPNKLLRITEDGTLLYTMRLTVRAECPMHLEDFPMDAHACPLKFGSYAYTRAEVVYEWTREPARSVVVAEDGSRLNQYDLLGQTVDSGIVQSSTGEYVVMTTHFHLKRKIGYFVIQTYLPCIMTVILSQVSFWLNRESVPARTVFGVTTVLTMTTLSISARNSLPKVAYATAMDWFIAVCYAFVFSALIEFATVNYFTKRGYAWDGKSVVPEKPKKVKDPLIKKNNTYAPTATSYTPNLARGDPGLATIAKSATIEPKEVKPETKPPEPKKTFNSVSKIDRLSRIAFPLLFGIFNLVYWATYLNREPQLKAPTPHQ
T1 sequence (P18507 whole entry): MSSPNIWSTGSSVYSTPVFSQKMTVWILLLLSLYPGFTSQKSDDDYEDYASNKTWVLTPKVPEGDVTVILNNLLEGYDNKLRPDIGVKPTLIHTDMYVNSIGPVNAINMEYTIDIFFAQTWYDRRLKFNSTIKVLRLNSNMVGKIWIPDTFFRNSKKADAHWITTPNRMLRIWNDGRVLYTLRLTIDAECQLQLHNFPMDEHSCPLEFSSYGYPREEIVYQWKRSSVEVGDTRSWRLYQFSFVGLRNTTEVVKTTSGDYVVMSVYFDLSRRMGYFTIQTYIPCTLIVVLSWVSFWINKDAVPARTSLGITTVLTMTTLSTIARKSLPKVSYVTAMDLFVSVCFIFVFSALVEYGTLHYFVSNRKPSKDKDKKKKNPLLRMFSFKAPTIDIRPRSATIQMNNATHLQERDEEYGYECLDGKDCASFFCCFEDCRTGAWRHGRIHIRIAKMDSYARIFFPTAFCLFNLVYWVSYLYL
T1 sequence (P28472 whole entry): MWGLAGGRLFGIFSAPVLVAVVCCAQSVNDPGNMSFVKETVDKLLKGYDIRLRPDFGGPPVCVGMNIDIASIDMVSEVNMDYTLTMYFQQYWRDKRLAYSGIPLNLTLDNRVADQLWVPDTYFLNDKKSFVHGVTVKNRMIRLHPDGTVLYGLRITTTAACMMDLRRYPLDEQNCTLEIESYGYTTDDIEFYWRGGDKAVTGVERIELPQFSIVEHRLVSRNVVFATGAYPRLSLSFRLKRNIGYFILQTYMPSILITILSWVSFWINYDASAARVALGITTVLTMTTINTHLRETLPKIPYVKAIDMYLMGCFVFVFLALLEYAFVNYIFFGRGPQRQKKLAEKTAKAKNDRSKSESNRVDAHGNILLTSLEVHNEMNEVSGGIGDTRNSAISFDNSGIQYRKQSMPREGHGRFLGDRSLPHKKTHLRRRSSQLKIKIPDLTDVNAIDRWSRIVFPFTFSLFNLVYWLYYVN
In short: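 HEK293 membranes (100 μg protein) from tetracycline-inducible cells expressing FLAG-tagged human receptors. Incubated 10 min with 2 nM [3H]muscimol (final) and modulator in 10 mM phosphate, 200 mM KCl, 1 mM EDTA, pH 7.4. Filtered on PEI-treated GF/B filters and washed twice with cold buffer. EC50 from fitting a logistic equation (Eqn 1) to pooled concentration-response points from independent experiments.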

[2] = target: T1, GABA-A receptor; alpha-1/beta-3/gamma-2; assay: Inhibition of [3H]R-mTFD-MPAB labelling of GABAA alpha1beta3gamma2L (unknown origin) expressed in Xenopus laevis oocytes assessed as reduction in photoincorporation at M227 residues of beta3 subunit measured after 30 mins in presence of GABA by liquid scintillation counting method; format: cell-based
Xenopus laevis = assay: Anesthetic activity in Xenopus laevis tadpoles assessed as increase in loss of righting reflex incubated for 30 to 60 mins; format: functional, organism-based
[3] = target: T1, GABA-A receptor; alpha-1/beta-3/gamma-2; assay: Inhibition of [3H]azietomidate labelling of GABAA alpha1beta3gamma2L (unknown origin) expressed in Xenopus laevis oocytes assessed as reduction in photoincorporation at M236 residues of alpha1 subunit measured after 30 mins in presence of GABA by liquid scintillation counting method; format: cell-based, Oocyte
Oocyte [4] = format: cell-based; conditions: Homo sapiens, filed as positive allosteric modulator, dose 8.0 µM
Oocyte [5] = assay: Positive allosteric modulation of GABAA alpha1beta3gamma2L S280W mutant (unknown origin) expressed in Xenopus laevis oocytes assessed as increase in GABA-induced current at 8 uM by two microelectrode voltage-clamp electrophysiology; format: cell-based; conditions: Homo sapiens
Oocyte [6] = assay: Positive allosteric modulation of GABAA alpha1beta3gamma2L S270I mutant (unknown origin) expressed in Xenopus laevis oocytes assessed as increase in GABA-induced current at 8 uM by two microelectrode voltage-clamp electrophysiology; format: cell-based; conditions: Homo sapiens
Oocyte [7] = assay: Positive allosteric modulation of GABAA alpha1beta3gamma2L I242W mutant (unknown origin) expressed in Xenopus laevis oocytes assessed as increase in GABA-induced current at 8 uM by two microelectrode voltage-clamp electrophysiology; format: cell-based; conditions: Homo sapiens, filed as positive allosteric modulator
Oocyte [8] = assay: Positive allosteric modulation of GABAA alpha1beta3gamma2L M227W mutant (unknown origin) expressed in Xenopus laevis oocytes assessed as increase in GABA-induced current at 8 uM by two microelectrode voltage-clamp electrophysiology; format: cell-based; conditions: Homo sapiens, filed as positive allosteric modulator
[9] = target: T2, GABA-A receptor alpha-1/beta-3 (Homo sapiens, UniProt P14867+P28472); assay: Positive allosteric modulation of GABAA alpha1beta3 in HEK cell plasma membrane assessed as increase in [3H]muscimol binding measured after 10 mins by liquid scintillation counting method; format: cell membranes
T2 sequence (P14867 whole entry): T1 sequence (P14867 whole entry)
T2 sequence (P28472 whole entry): T1 sequence (P28472 whole entry)
In short: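 Native membranes from tetracycline-inducible HEK293 cells expressing FLAG-tagged human receptors (100 μg protein), [3H]muscimol 2 nM final, plus modulator in 10 mM phosphate, 200 mM KCl, 1 mM EDTA, pH 7.4; 10 min incubation, filtration on PEI-treated GF/B filters, two cold washes. Concentration-response curves from independent experiments fitted to a Hill equation for EC50 and nH.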

[10] = Toxicity in Xenopus laevis tadpoles
[11] = target: T1, GABA-A receptor; alpha-1/beta-3/gamma-2; assay: Inhibition of [3H]pTFD-di-iPr-BnOH labelling of GABAA alpha1beta3gamma2L (unknown origin) expressed in Xenopus laevis oocytes assessed as reduction in photoincorporation at beta subunit measured after 30 mins in presence of GABA by liquid scintillation counting method; format: cell-based
[12] = target: T1, GABA-A receptor; alpha-1/beta-3/gamma-2; assay: Positive allosteric modulation of GABAA alpha1beta3gamma2L (unknown origin) expressed in Xenopus laevis oocytes assessed as increase in GABA-induced current by two microelectrode voltage-clamp electrophysiology; format: cell-based, Oocyte
In short: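 Human subunit mRNA (0.5–1 ng, α:β:γ 1:1:5) injected into Xenopus oocytes, recorded about 24 h later. Two-electrode voltage clamp at −50 mV, room temperature, ND96 pH 7.6.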

OCc1ccc(C2(C(F)(F)F)N=N2)cc1
EC50 [1]: 700 µM
IC50 [2]: 465 µM
EC50 (Xenopus laevis): 28 µM
IC50 [3]: 305 µM

C=CCC1(c2cccc(C3(C(F)(F)F)N=N3)c2)C(=O)NC(=O)N(C)C1=O (stereo not drawn)
Activity (Oocyte [4]): Active
Activity (Oocyte [5]): inactive
Activity (Oocyte [6]): inactive
Activity (Oocyte [7]): Active
Activity (Oocyte [8]): Active

OCc1ccccc1 [BENZYL ALCOHOL]
EC50 [1]: > 50000 µM
EC50 (Xenopus laevis): 2000 µM

CC(C)c1cc(C2(C(F)(F)F)N=N2)cc(C(C)C)c1CO
EC50 [9]: 2.9 µM
LC50 [10]: 3.6 µM
EC50 [1]: 7.4 µM
IC50 [2]: 26 µM
IC50 [11]: 18 µM
EC50 (Xenopus laevis): 2.5 µM
IC50 [3]: 460 µM
EC50 [12]: 10 µM

CC(C)c1cccc(C(C)C)c1O [PROPOFOL]
EC50 [1]: 5.4 µM
IC50 [2]: 44 µM
IC50 [11]: 32 µM
EC50 (Xenopus laevis): 0.63 µM
IC50 [3]: 8 µM

CC(C)c1cccc(C(C)C)c1CO
EC50 [1]: 40 µM
IC50 [2]: 243 µM
EC50 (Xenopus laevis): 16 µM
IC50 [3]: 92 µM
